A selection: hits, their analogues and other compounds. The true share with any hit is near 1.9%.
aSyn 5UTR inh: MLPCN primary screen, SNCA 5' untranslated region; alpha-synuclein 5'UTR reporter, inhibitor activity; inhibition, % (tested at 7.5 µM); 300,000 compounds, 0.82% hits; AID 1813; in the data active means inhibition above about 60%;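 further: H4 neuroglioblastoma cells stably carrying SNCA 5'UTR luciferase fusion; 0% = DMSO wells and 100% = positive control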
APP 5UTR inh: APP translation inhibition; inhibition, % at 2 µM; AID 1285; 190,000 compounds, 0.82% hits; SH-SY5Y APP 5'UTR-luciferase reporter, luminescence;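 active means inhibition above a set limit, derived from the sample mean plus 3 SD, cut at about 45% in these data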
697 NFkB inh: inhibitors of the PMA/ionomycin-induced NF-kB reporter in 697 B cells; 697 B-cell NF-kB luciferase reporter, 16 h; 330,000 compounds, 0.33% hits; inhibition, % at 4 µM; AID 435022; in the data active means inhibition above about 35%
TAG inh: triacylglycerol accumulation inhibition | inhibition, % at 12.5 µM | H9c2 cells, Nile Red lipid (TAG) fluorescence; cells loaded with 200 µM oleic acid | 230,000 compounds, 0.66% hits;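 active means pattern-corrected inhibition of lipid staining of at least 50% with the nuclear-stain viability signal not falling by more than 50%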;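 further: 0% = DMSO wells and 100% = triacsin C control wells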
Lipid droplet: hepatic lipid droplet formation modulation | AML12 mouse hepatocytes, oleate lipid droplets, BODIPY imaging | inhibition, % at 6.5 µM | 240,000 compounds, 0.4% hits;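 active means lipid droplet intensity inhibited by at least 50%, with more than 500 cells counted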
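Assay system: AML12 mouse liver cells | Compound: 6.5 µM single-point dosing | Schedule: Overnight exposure | Technique: Fluorescence imaging, 20x objective, two fields per well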
Jurkat NFkB inh: lowers PMA/ionomycin-induced NF-kB signal in Jurkat cells. 330,000 compounds, 0.53% hits. AID 435003. inhibition, % at 4 µM. PMA/ionomycin-induced NF-kB luciferase reporter, luminescence; in the data active means inhibition above about 50%
Jurkat NFkB conf: lowers PMA/ionomycin-induced NF-kB signal in Jurkat cells. shares compounds with Jurkat NFkB inh. Jurkat NF-kB luciferase, 16 h. inhibition, % at 4 µM. 2,700 compounds, 27% hits. AID 435020;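 active means inhibition reaching about 45% at 4 µM in either replicate, limit read from the data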;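 further: plate controls were PMA/ionomycin stimulated DMSO wells for no effect and unstimulated DMSO wells for full effect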
697 NFkB conf: lowers PMA/ionomycin-induced NF-kB signal in 697 B cells. inhibition, % at 4 µM. 2,000 compounds, 35% hits. AID 449746. shares compounds with 697 NFkB inh. 697 B-cell NF-kB luciferase, 16 h; in the data active means inhibition mostly above about 28%, no sharp cut-off; inactive means mostly below about 22%
H9c2 TAG conf: triacylglycerol accumulation inhibition, confirmation | 990 compounds, 71% hits | H9c2 lipid accumulation, Nile Red fluorescence; cells loaded with 200 µM oleic acid | AID 651629 | shares compounds with TAG inh | inhibition, % at 12.5 µM;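 active means mean inhibition across replicates of 40% or more; inactive means mean inhibition below 40%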;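 further: plate controls were DMSO only wells for no effect and Triacsin C treated wells for full effect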
* marks the source's active call; other numbers are inactive results; i = inactive; x = not tested or not shown.

SMILES	aSyn 5UTR inh	APP 5UTR inh	697 NFkB inh	TAG inh	Lipid droplet	Jurkat NFkB inh	Jurkat NFkB conf	697 NFkB conf	others
Cc1cc(N2CCN(Cc3cn(C)nc3-c3ccccc3F)CC2)cc(C)n1	90.9*	81.3*	-24.3	74.3*	-66.5	68.9*	-7.7	x	H9c2 TAG conf=83.6*
COc1ccc(-n2ncc3c2CC(C)(C)CC3NC(=O)CCN2CCCCC2=O)cc1 (stereo unspecified)	16.6	x	-21.3	x	7.3	-4.0	x	x
CCOc1ccc(CCNC(=O)c2nccnc2C(=O)O)cc1OCC	-2.6	x	6.1	x	3.9	-6.7	x	x
COc1ccccc1C(=O)Nc1cc(C)c(OCC(=O)N2CCOCC2)c(C)c1	-19.8	x	2.5	-1.4	4.7	-4.2	x	x
O=C(CCC1CCCCC1)NCCN1C2=NC[C@H](Cc3ccccc3)N2C[C@H]1Cc1ccc(O)cc1	22.4	10.3	11.3	x	-11.6	1.2	x	x
COc1ccc(OC)c(NC(=O)c2ccccc2SC)c1	22.1	15.2	12.4	x	-0.8	10.1	x	x
Nc1c(Cl)ncnc1N/N=C/c1cccnc1	-40.4	x	9.0	11.7	15.0	-6.3	x	x
COc1cc(NC(=O)COc2cc(O)c3c(c2)OC(C)(C)CC3=O)cc(OC)c1OC	-28.1	x	59.5*	x	-34.9	57.5*	75.7*	47.8*
CN=c1scc(-c2ccccc2F)n1/N=C/c1ccc[nH]1	83.1*	55.1*	35.5*	-6.0	11.1	69.8*	75.2*	42.4*
CS(=O)(=O)N1N=C(c2ccc(Br)cc2)CC1c1ccc2c(c1)OCO2 (stereo unspecified)	-321.9	-111.0	-110.5	x	x	-136.1	x	x
CCCCc1ccc(-c2ccc(Br)cc2O)nc1	-6.5	-28.7	-273.2	-16.5	3.5	-213.4	-97.8	-169.4
Cc1cccc2c(C(=O)N3CCN(c4ccccc4)CC3)cc(-c3ccncc3)nc12	94.1*	x	7.7	60.2*	-176.2	60.1*	-3.0	x	H9c2 TAG conf=76.6*
COc1ccc(CNc2ncc(-c3ccc(F)cc3)n2C)c2ccccc12	65.1*	x	39.7*	-3.0	-5.6	70.5*	49.9*	48.2*
O=C(Nc1ccc(C2SCCS2)cc1)c1ccccc1	-88.3	x	-216.5	-7.6	8.9	-150.0	-109.8	x
Nc1c2c(nc3sc4c(c13)CCCC4)-c1ccccc1CC2	-75.3	x	-468.7	13.4	30.4	-236.2	-187.6	-440.8
CCC(=O)Nc1nc2nc(-c3ccccc3)cc(-c3ccccc3)n2n1	40.7	7.7	8.7	41.1	x	8.5	x	x
Cc1ccc(CNC(=O)CSc2nc3ccsc3c(=O)n2Cc2ccc(C(=O)O)cc2)cc1	5.0	-6.6	4.6	13.2	10.9	-3.6	x	x
CCN1/C(=C/C(C)=C/c2sc3ccccc3[n+]2CC)Sc2ccccc21	99.7*	66.9*	49.3*	104.0	-82.1	93.2*	78.5*	7.3
Cc1cc(NC(=O)CN2CCN(c3ccc(O)cc3)CC2)no1	-11.6	0.4	-0.9	x	x	-7.8	x	x
COc1ccc2cc(-c3ccccc3)ncc2c1	-64.9	x	-327.2	19.7	6.7	-202.4	-130.9	-303.0
CCN(C(=O)COC(=O)CCC(=O)c1ccc(Cl)cc1)c1c(N)n(Cc2ccccc2)c(=O)[nH]c1=O	x	x	x	-8.0	x	x	x	x
OCc1ccccc1CN1CCCCCC1	-13.6	x	3.2	3.6	x	0.6	x	x
Clc1cc(Br)ccc1OCCCNCc1ccccc1	-17.0	-2.6	-2.8	x	26.8	-1.7	x	x
c1ccc(-c2noc(-c3ccc4c(c3)OCO4)n2)cc1	11.3	-167.3	-342.2	0.3	24.4	-182.1	-112.5	-274.6
CCCNC(=O)c1cc(C2CCCCN2C(=O)c2ccc(C(C)C)cc2)on1 (stereo unspecified)	x	x	x	15.6	x	x	x	x
SMILES	aSyn 5UTR inh	APP 5UTR inh	697 NFkB inh	TAG inh	Lipid droplet	Jurkat NFkB inh	Jurkat NFkB conf	697 NFkB conf	others
CC(C)(C)N=C1NN=C(c2ccc(S(=O)(=O)N3CCCCC3)cc2)CS1	-5.0	x	1.6	19.8	x	-6.8	x	x
O=C(CC(Nc1ccccc1Cl)C(=O)O)c1ccccc1 (stereo unspecified)	-93.7	-172.3	-269.3	4.8	-16.9	-255.8	16.6	-52.0
O=C(Nc1cccc(C(=O)O)c1)Nc1ccc2c(c1)OCO2	99.4*	x	70.5*	-2.2	-2.8	87.9*	68.9*	69.3*
c1ccc2sc(NN=C3CCCCCC3)nc2c1	5.2	-149.1	-388.3	16.7	-0.9	-155.9	-91.7	-319.5
O=C(Nc1nc2ccc(F)cc2s1)C1=COCCO1	57.3	x	-250.0	10.7	x	-99.7	x	-75.5
COC(=O)c1sc(Nc2ccccc2)nc1C	-156.7	-34.6	-47.8	x	x	-57.6	x	x
Cc1ccc(S(=O)(=O)N2CCN(C(=O)c3ccc(COc4ccccc4)o3)CC2)cc1	x	x	-4.6	-24.6	x	3.0	x	x
Cc1cc(Cl)c(S(=O)(=O)N2CCCCCC2)cc1OCC(=O)NC1CCCCC1	26.0	8.9	75.0*	x	-5.2	65.4*	71.2*	69.5*
Cc1ccc(/C=N/Nc2nc3ccccc3s2)o1	-24.1	-166.9	-414.4	x	22.2	-186.6	-75.6	-239.6
CNc1ncc(C(=O)c2ccc(-c3ccccc3)cc2)s1	-54.0	x	-350.5	-2.7	-0.2	-119.8	x	-178.0
O=C(Nc1ccc2ccccc2c1)c1ccccc1F	-51.1	x	-328.1	-2.4	6.0	-220.5	-134.9	-321.8
COc1ccc(CCNc2ncnc3sccc23)cc1OC	-20.8	-27.8	74.6*	-26.0	-53.8	64.3*	66.8*	92.3*
Cc1cc(N2CCN(Cc3cn(C)nc3-c3cccc(Cl)c3)CC2)cc(C)n1	71.6*	60.4*	-23.3	71.0*	-17.1	61.6*	5.4	x	H9c2 TAG conf=77.0*
COc1cccc(NC(=O)Nc2cccc(C(=O)O)c2)c1	40.7	51.1*	56.7*	0.3	-0.2	70.1*	50.0*	58.0*
Nc1ccccc1C#Cc1ccccc1	-162.2	-118.9	-254.8	52.6*	x	54.8*	-79.8	-76.0	H9c2 TAG conf=53.6*
Clc1ccc(OCCN2CCN(c3ncnc4sccc34)CC2)cc1	-4.1	15.2	100.4*	x	-80.8	66.8*	75.7*	96.3*
O=C(c1cc(COc2cccc3cnccc23)on1)N1CCCC(CCCO)C1 (stereo unspecified)	-4.5	x	56.1*	-9.9	-37.1	54.7*	77.2*	101.5*
COC(=O)Cc1ccc(NC(=O)c2ccc(C(C)(C)C)cc2)cc1	124.4*	84.0*	77.1*	72.5*	9.2	64.0*	78.6*	73.6*
Oc1ccccc1-c1cc(-c2ccccc2)n[nH]1	x	x	-200.3	-11.9	x	-181.3	-81.2	x
Cc1cc(N2CCN(c3ccc(C(F)(F)F)cc3[N+](=O)[O-])CC2)c2ccccc2n1	-8.0	x	-80.8	-18.2	-1.2	-1.7	x	x
O=C(Nc1nc2cc3c(cc2s1)OCCO3)C1CCCCC1	x	x	-348.3	12.8	x	-233.2	-110.8	-371.2
C=C(C(=O)c1ccccc1)C(C(=C)C(=O)c1ccccc1)c1ccc(OC)cc1	12.9	x	i	86.3	-2.6	55.6*	-3.4	-164.4
O=C(c1ccc(Br)cc1)N1CCCc2ccccc21	9.4	x	-22.6	7.3	-14.3	-11.4	x	x

Screens deposited in PubChem BioAssay by several laboratories.
